In ChEMBL document CHEMBL4152188, “Design, synthesis and biological evaluation of C(4) substituted monobactams as antibacterial agents against multidrug-resistant Gram-negative bacteria” (Eur J Med Chem, 2018):
Values after ≈ are worked out from the molar mass of the structure shown.

How the values were obtained:
Format in all cases: functional
Escherichia coli [1] = experiment: Antibacterial activity against extended-spectrum beta-lactamase producing Escherichia coli isolate 212648 after 18 hrs by CLSI broth microdilution method; settings: isolate 212648, 18 h
Escherichia coli [2] = experiment: Selectivity index, ratio of MIC for against extended-spectrum beta-lactamase producing Escherichia coli isolate 208687 to MIC for extended-spectrum beta-lactamase producing Escherichia coli isolate 208687 in presence of BPL
Escherichia coli [3] = experiment: Antibacterial activity against Escherichia coli isolate 210737 after 18 hrs by CLSI broth microdilution method; settings: isolate 210737, 18 h
Escherichia coli [4] = experiment: Antibacterial activity against extended-spectrum beta-lactamase producing Escherichia coli isolate 208687 after 18 hrs by CLSI broth microdilution method; settings: isolate 208687, 18 h
Escherichia coli [5] = experiment: Antibacterial activity against extended-spectrum beta-lactamase producing Escherichia coli isolate 208687 after 18 hrs in presence of BPL by CLSI broth microdilution method; settings: isolate 208687, 18 h
Method in brief: (§1)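 CLSI broth microdilution against clinical isolates (ESBL E. coli, KPC-2 MDR K. pneumoniae, IMP-4 MDR P. aeruginosa; five per species). Iron limitation: Mueller-Hinton broth supplemented with 16 mg/liter 2,2'-bipyridyl to complex iron and induce iron uptake systems. Read-out: MIC.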

Escherichia coli [6] = experiment: Antibacterial activity against Escherichia coli isolate 210737 after 18 hrs in presence of BPL by CLSI broth microdilution method; settings: isolate 210737, 18 h; method in brief: as §1
Escherichia coli [7] = experiment: Selectivity index, ratio of MIC for against Escherichia coli isolate 210737 to MIC for Escherichia coli isolate 210737 in presence of BPL
Escherichia coli [8] = experiment: Antibacterial activity against extended-spectrum beta-lactamase producing Escherichia coli isolate 212648 after 18 hrs in presence of BPL by CLSI broth microdilution method; settings: isolate 212648, 18 h; method in brief: as §1
Escherichia coli [9] = experiment: Selectivity index, ratio of MIC for against extended-spectrum beta-lactamase producing Escherichia coli isolate 212648 to MIC for extended-spectrum beta-lactamase producing Escherichia coli isolate 212648 in presence of BPL
Escherichia coli [10] = experiment: Antibacterial activity against extended-spectrum beta-lactamase producing Escherichia coli isolate 209285 after 18 hrs by CLSI broth microdilution method; settings: isolate 209285, 18 h
Escherichia coli [11] = experiment: Antibacterial activity against extended-spectrum beta-lactamase producing Escherichia coli isolate 209285 after 18 hrs in presence of BPL by CLSI broth microdilution method; settings: isolate 209285, 18 h; method in brief: as §1
Escherichia coli [12] = experiment: Selectivity index, ratio of MIC for against extended-spectrum beta-lactamase producing Escherichia coli isolate 209285 to MIC for extended-spectrum beta-lactamase producing Escherichia coli isolate 209285 in presence of BPL
Escherichia coli [13] = experiment: Antibacterial activity against extended-spectrum beta-lactamase producing Escherichia coli isolate 106342 after 18 hrs by CLSI broth microdilution method; settings: isolate 106342, 18 h
Escherichia coli [14] = experiment: Antibacterial activity against extended-spectrum beta-lactamase producing Escherichia coli isolate 106342 after 18 hrs in presence of BPL by CLSI broth microdilution method; settings: isolate 106342, 18 h; method in brief: as §1
Escherichia coli [15] = experiment: Selectivity index, ratio of MIC for against extended-spectrum beta-lactamase producing Escherichia coli isolate 106342 to MIC for extended-spectrum beta-lactamase producing Escherichia coli isolate 106342 in presence of BPL
Klebsiella pneumoniae [16] = experiment: Antibacterial activity against KPC-2 producing Klebsiella pneumoniae isolate 212423 after 18 hrs by CLSI broth microdilution method; settings: isolate 212423, 18 h
Klebsiella pneumoniae [17] = experiment: Antibacterial activity against KPC-2 producing Klebsiella pneumoniae isolate 212423 after 18 hrs in presence of BPL by CLSI broth microdilution method; settings: isolate 212423, 18 h; method in brief: as §1
Klebsiella pneumoniae [18] = experiment: Selectivity index, ratio of MIC for against KPC-2 producing Klebsiella pneumoniae isolate 212423 to MIC for against KPC-2 producing Klebsiella pneumoniae isolate 212423 in presence of BPL
Klebsiella pneumoniae [19] = experiment: Antibacterial activity against KPC-2 producing Klebsiella pneumoniae isolate 209632 after 18 hrs by CLSI broth microdilution method; settings: isolate 209632, 18 h
Klebsiella pneumoniae [20] = experiment: Antibacterial activity against KPC-2 producing Klebsiella pneumoniae isolate 209632 after 18 hrs in presence of BPL by CLSI broth microdilution method; settings: isolate 209632, 18 h; method in brief: as §1
Klebsiella pneumoniae [21] = experiment: Selectivity index, ratio of MIC for against KPC-2 producing Klebsiella pneumoniae isolate 209632 to MIC for against KPC-2 producing Klebsiella pneumoniae isolate 209632 in presence of BPL
Klebsiella pneumoniae [22] = experiment: Antibacterial activity against KPC-2 producing Klebsiella pneumoniae isolate 209735 after 18 hrs by CLSI broth microdilution method; settings: isolate 209735, 18 h
Klebsiella pneumoniae [23] = experiment: Antibacterial activity against KPC-2 producing Klebsiella pneumoniae isolate 209735 after 18 hrs in presence of BPL by CLSI broth microdilution method; settings: isolate 209735, 18 h; method in brief: as §1
Klebsiella pneumoniae [24] = experiment: Selectivity index, ratio of MIC for against KPC-2 producing Klebsiella pneumoniae isolate 209735 to MIC for against KPC-2 producing Klebsiella pneumoniae isolate 209735 in presence of BPL
Klebsiella pneumoniae [25] = experiment: Antibacterial activity against KPC-2 producing Klebsiella pneumoniae isolate 212232 after 18 hrs by CLSI broth microdilution method; settings: isolate 212232, 18 h
Klebsiella pneumoniae [26] = experiment: Antibacterial activity against KPC-2 producing Klebsiella pneumoniae isolate 212232 after 18 hrs in presence of BPL by CLSI broth microdilution method; settings: isolate 212232, 18 h; method in brief: as §1
Klebsiella pneumoniae [27] = experiment: Selectivity index, ratio of MIC for against KPC-2 producing Klebsiella pneumoniae isolate 212232 to MIC for against KPC-2 producing Klebsiella pneumoniae isolate 212232 in presence of BPL
Klebsiella pneumoniae [28] = experiment: Antibacterial activity against KPC-2 producing Klebsiella pneumoniae isolate 212229 after 18 hrs by CLSI broth microdilution method; settings: isolate 212229, 18 h
Klebsiella pneumoniae [29] = experiment: Antibacterial activity against KPC-2 producing Klebsiella pneumoniae isolate 212229 after 18 hrs in presence of BPL by CLSI broth microdilution method; settings: isolate 212229, 18 h; method in brief: as §1
Klebsiella pneumoniae [30] = experiment: Selectivity index, ratio of MIC for against KPC-2 producing Klebsiella pneumoniae isolate 212229 to MIC for against KPC-2 producing Klebsiella pneumoniae isolate 212229 in presence of BPL
Pseudomonas aeruginosa [31] = experiment: Antibacterial activity against IMP-4 producing Pseudomonas aeruginosa isolate 212886 after 18 hrs by CLSI broth microdilution method; settings: isolate 212886, 18 h
Pseudomonas aeruginosa [32] = experiment: Antibacterial activity against IMP-4 producing Pseudomonas aeruginosa isolate 212886 after 18 hrs in presence of BPL by CLSI broth microdilution method; settings: isolate 212886, 18 h; method in brief: as §1
Pseudomonas aeruginosa [33] = experiment: Selectivity index, ratio of MIC for against IMP-4 producing Pseudomonas aeruginosa isolate 212886 to MIC for against IMP-4 producing Pseudomonas aeruginosa isolate 212886 in presence of BPL
Pseudomonas aeruginosa [34] = experiment: Antibacterial activity against IMP-4 producing Pseudomonas aeruginosa isolate 209471 after 18 hrs by CLSI broth microdilution method; settings: isolate 209471, 18 h
Pseudomonas aeruginosa [35] = experiment: Antibacterial activity against IMP-4 producing Pseudomonas aeruginosa isolate 209471 after 18 hrs in presence of BPL by CLSI broth microdilution method; settings: isolate 209471, 18 h; method in brief: as §1
Pseudomonas aeruginosa [36] = experiment: Selectivity index, ratio of MIC for against IMP-4 producing Pseudomonas aeruginosa isolate 209471 to MIC for against IMP-4 producing Pseudomonas aeruginosa isolate 209471 in presence of BPL
Pseudomonas aeruginosa [37] = experiment: Antibacterial activity against IMP-4 producing Pseudomonas aeruginosa isolate 208247 after 18 hrs by CLSI broth microdilution method; settings: isolate 208247, 18 h
Pseudomonas aeruginosa [38] = experiment: Antibacterial activity against IMP-4 producing Pseudomonas aeruginosa isolate 208247 after 18 hrs in presence of BPL by CLSI broth microdilution method; settings: isolate 208247, 18 h; method in brief: as §1
Pseudomonas aeruginosa [39] = experiment: Selectivity index, ratio of MIC for against IMP-4 producing Pseudomonas aeruginosa isolate 208247 to MIC for against IMP-4 producing Pseudomonas aeruginosa isolate 208247 in presence of BPL
Pseudomonas aeruginosa [40] = experiment: Antibacterial activity against IMP-4 producing Pseudomonas aeruginosa isolate 209321 after 18 hrs by CLSI broth microdilution method; settings: isolate 209321, 18 h
Pseudomonas aeruginosa [41] = experiment: Antibacterial activity against IMP-4 producing Pseudomonas aeruginosa isolate 209321 after 18 hrs in presence of BPL by CLSI broth microdilution method; settings: isolate 209321, 18 h; method in brief: as §1
Pseudomonas aeruginosa [42] = experiment: Selectivity index, ratio of MIC for against IMP-4 producing Pseudomonas aeruginosa isolate 209321 to MIC for against IMP-4 producing Pseudomonas aeruginosa isolate 209321 in presence of BPL
Pseudomonas aeruginosa [43] = experiment: Antibacterial activity against IMP-4 producing Pseudomonas aeruginosa isolate 207272 after 18 hrs by CLSI broth microdilution method; settings: isolate 207272, 18 h
Pseudomonas aeruginosa [44] = experiment: Antibacterial activity against IMP-4 producing Pseudomonas aeruginosa isolate 207272 after 18 hrs in presence of BPL by CLSI broth microdilution method; settings: isolate 207272, 18 h; method in brief: as §1
Pseudomonas aeruginosa [45] = experiment: Selectivity index, ratio of MIC for against IMP-4 producing Pseudomonas aeruginosa isolate 207272 to MIC for against IMP-4 producing Pseudomonas aeruginosa isolate 207272 in presence of BPL

- MIC (Escherichia coli [1]): 32 µg/mL (≈ 44.6 µM)
- MIC (Escherichia coli [3]): > 64 µg/mL
- MIC (Escherichia coli [4]): 32 µg/mL (≈ 44.6 µM)
- MIC (Escherichia coli [5]): 16 µg/mL
- MIC (Escherichia coli [6]): > 64 µg/mL
- MIC (Escherichia coli [8]): 16 µg/mL
- MIC (Escherichia coli [10]): 32 µg/mL (≈ 44.6 µM)
- MIC (Escherichia coli [11]): 32 µg/mL
- MIC (Escherichia coli [13]): 16 µg/mL (≈ 22.3 µM)
- MIC (Escherichia coli [14]): 8 µg/mL
- MIC (Klebsiella pneumoniae [16]): 16 µg/mL (≈ 22.3 µM)
- MIC (Klebsiella pneumoniae [17]): 4 µg/mL
- MIC (Klebsiella pneumoniae [19]): 32 µg/mL (≈ 44.6 µM)
- MIC (Klebsiella pneumoniae [20]): 4 µg/mL
- MIC (Klebsiella pneumoniae [22]): 32 µg/mL (≈ 44.6 µM)
- MIC (Klebsiella pneumoniae [23]): 4 µg/mL
- MIC (Klebsiella pneumoniae [25]): 32 µg/mL (≈ 44.6 µM)
- MIC (Klebsiella pneumoniae [26]): 4 µg/mL
- MIC (Klebsiella pneumoniae [28]): 32 µg/mL (≈ 44.6 µM)
- MIC (Klebsiella pneumoniae [29]): 4 µg/mL
- MIC (Pseudomonas aeruginosa [31]): > 64 µg/mL
- MIC (Pseudomonas aeruginosa [32]): > 64 µg/mL
- MIC (Pseudomonas aeruginosa [34]): 64 µg/mL (≈ 89.2 µM)
- MIC (Pseudomonas aeruginosa [35]): 64 µg/mL
- MIC (Pseudomonas aeruginosa [37]): > 64 µg/mL
- MIC (Pseudomonas aeruginosa [38]): > 64 µg/mL
- MIC (Pseudomonas aeruginosa [40]): 64 µg/mL (≈ 89.2 µM)
- MIC (Pseudomonas aeruginosa [41]): 32 µg/mL
- MIC (Pseudomonas aeruginosa [43]): > 64 µg/mL
- MIC (Pseudomonas aeruginosa [44]): > 64 µg/mL
SMILES: CC(C)C(O/N=C(\C(=O)N[C@@H]1C(=O)N(S(=O)(=O)O)[C@@H]1COC(=O)c1ccc(O)c(O)c1Cl)c1csc(N)n1)c1cc(=O)c(O)cn1O (stereo not given in full)
- Selectivity Index (Escherichia coli [2]): 2
- Selectivity Index (Escherichia coli [7]): 1 - 2
- Selectivity Index (Escherichia coli [9]): 2
- Selectivity Index (Escherichia coli [12]): 1
- Selectivity Index (Escherichia coli [15]): 2
- Selectivity Index (Klebsiella pneumoniae [18]): 4
- Selectivity Index (Klebsiella pneumoniae [21]): 8
- Selectivity Index (Klebsiella pneumoniae [24]): 8
- Selectivity Index (Klebsiella pneumoniae [27]): 8
- Selectivity Index (Klebsiella pneumoniae [30]): 8
- Selectivity Index (Pseudomonas aeruginosa [33]): 1 - 2
- Selectivity Index (Pseudomonas aeruginosa [36]): 1
- Selectivity Index (Pseudomonas aeruginosa [39]): 1 - 2
- Selectivity Index (Pseudomonas aeruginosa [42]): 2
- Selectivity Index (Pseudomonas aeruginosa [45]): 1 - 2
